From ChEMBL document CHEMBL4043127, “ATP-competitive, marine derived natural products that target the DEAD box helicase, eIF4A” (Bioorg Med Chem Lett, 2017)
Active and inactive are the calls of the source. No cut-off for these calls is given here.

Columns and labels:
[1] = molecular target: Eukaryotic initiation factor 4A-I (Homo sapiens) (UniProt P60842); test: Inhibition of eIF4A (unknown origin) expressed in Escherichia coli BL21(DE3) at 100 uM preincubated for 10 mins followed by ATP and fluorescently-labeled RNA addition measured after 10 mins by real-time fluorescence assay
How it was run: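 Recombinant eIF4A from E. coli BL21(DE3), Talon-purified, at 500 nM in pH 6.0 MES-KOH buffer (10 mM K acetate, 2.5 mM MgCl2, 1% glycerol, 1 mM DTT). Preincubated with 100 µM compound (2% DMSO final) for 10 min at 22°C. Started with 50 nM labeled RNA plus 1 mM ATP, then real-time fluorescence read for 10 min at 25°C. Percent inhibition from slopes versus DMSO and water (no-ATP) controls.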

[2] = molecular target: ATP-dependent RNA helicase DDX3X (Homo sapiens, UniProt O00571); test: Inhibition of DDX3 (unknown origin) preincubated for 10 mins followed by ATP addition by malachite green dye-based assay
How it was run: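 Compounds 100 to 0.0457 µM, 2% DMSO final, 10 min at 37°C. Initiated with 250 µM ATP at 37°C. Released phosphate detected with malachite green at OD660. IC50 fitted from normalized percent inhibition on a semi-log plot.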

[3] = molecular target: Eukaryotic initiation factor 4A-I (Homo sapiens) (UniProt P60842)
[4] = molecular target: Probable ATP-dependent RNA helicase DDX17 (Homo sapiens, UniProt Q92841); test: Inhibition of DDX17 (unknown origin) expressed in Escherichia coli BL21(DE3) preincubated for 10 mins followed by ATP addition measured after 120 mins by malachite green dye-based assay
How it was run: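 Compound gradient 100 to 0.0457 µM (3-fold), final DMSO 2%, 10 min at 37°C. Reaction started with 250 µM ATP at 37°C, phosphate read by malachite green OD660 at 120 min. IC50 from normalized % inhibition versus log concentration.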

[5] = molecular target: ATP-dependent RNA helicase DDX39A (Homo sapiens, UniProt O00148); test: Inhibition of DDX39A (unknown origin) expressed in Escherichia coli BL21(Rosetta 2) preincubated for 10 mins followed by ATP addition measured after 60 mins by malachite green dye-based assay
How it was run: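 His-tagged DDX39A at 500 nM in MES-KOH pH 6.0 buffer (10 mM KOAc, 2.5 mM MgCl2, 1% glycerol, 1 mM DTT). Eight-point 3-fold series 100 to 0.0457 µM, 2% DMSO final, 10 min preincubation at 37°C. Started with 250 µM ATP, 60 min at 37°C, then malachite green read at OD660. EDTA 20 mM served as positive control. IC50 by semi-log fit of normalized inhibition.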

[6] = molecular target: Heat shock 70 kDa protein 1A (Homo sapiens, UniProt P0DMV8); test: Inhibition of HSPA1A (unknown origin) expressed in Escherichia coli BL21(DE3) preincubated for 10 mins followed by ATP addition by malachite green dye-based assay
How it was run: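 His-tagged HSPA1A, induced at 16°C, used at 1,000 nM in 50 mM Tris-HCl pH 7.4, 150 mM KCl, 10 mM MgCl2. Compounds 100 to 0.0457 µM, 2% DMSO final, 10 min preincubation at 37°C. Reaction started with 200 µM ATP at 37°C, phosphate detected by malachite green OD660. IC50 by semi-log fit of normalized inhibition.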

[7] = molecular target: Eukaryotic initiation factor 4A-I (Homo sapiens) (UniProt P60842); test: Inhibition of eIF4A1 (unknown origin) expressed in Escherichia coli BL21(DE3) at 0.01 to 100 uM using Poly(U) RNA as substrate preincubated for 10 mins followed by substrate addition measured after 60 mins by malachite green dye-based assay
How it was run: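 Compound dilutions 100 to 0.0457 µM, 2% DMSO final, 10 min at 37°C. ATP added and reaction run 60 min at 37°C, then malachite green OD660 read. DMSO 2% and 20 mM EDTA served as controls. IC50 from semi-log fit.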

[8] = molecular target: Transitional endoplasmic reticulum ATPase (Homo sapiens, UniProt P55072); test: Inhibition of p97 (unknown origin) expressed in Escherichia coli BL21(DE3) preincubated for 10 mins followed by ATP addition measured after 60 mins by malachite green dye-based assay
How it was run: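 Compound series 100 to 0.0457 µM, 2% DMSO final, 10 min at 37°C. Started with 200 µM ATP, incubated 60 min at 37°C, then malachite green OD660 read. IC50 from semi-log fit of normalized % inhibition.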

[9] = molecular target: Eukaryotic initiation factor 4A-I (Homo sapiens) (UniProt P60842); test: Inhibition of eIF4A (unknown origin) expressed in Escherichia coli BL21(DE3) at 100 uM preincubated for 10 mins followed by ATP and fluorescently-labeled RNA addition measured after 10 mins by real-time fluorescence assay relative to control
How it was run: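 Real-time fluorescence helicase assay. eIF4A at 500 nM in MES-KOH pH 6.0 buffer, preincubated 10 min at 22°C with compound at 100 µM, 2% DMSO final. Started with 50 nM labeled RNA plus 1 mM ATP, or water as control, and read for 10 min at 25°C. % inhibition = 100 − ((A−B)/(C−B)×100), using the slopes of compound (A), water (B) and DMSO (C) traces.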

Chain of Eukaryotic initiation factor 4A-I (Homo sapiens) (P60842 whole entry): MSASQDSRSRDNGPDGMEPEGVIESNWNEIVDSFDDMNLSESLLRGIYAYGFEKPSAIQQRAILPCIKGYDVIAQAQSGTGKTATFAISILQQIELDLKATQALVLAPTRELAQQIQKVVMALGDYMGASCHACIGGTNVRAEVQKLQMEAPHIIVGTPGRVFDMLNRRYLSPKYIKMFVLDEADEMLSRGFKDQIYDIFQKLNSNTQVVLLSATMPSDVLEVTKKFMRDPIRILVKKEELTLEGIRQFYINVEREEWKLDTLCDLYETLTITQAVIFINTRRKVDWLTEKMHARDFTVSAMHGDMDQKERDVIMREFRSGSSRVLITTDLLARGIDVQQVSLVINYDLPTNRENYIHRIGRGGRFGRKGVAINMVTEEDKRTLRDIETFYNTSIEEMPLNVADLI
Chain of Probable ATP-dependent RNA helicase DDX17 (Q92841 whole entry): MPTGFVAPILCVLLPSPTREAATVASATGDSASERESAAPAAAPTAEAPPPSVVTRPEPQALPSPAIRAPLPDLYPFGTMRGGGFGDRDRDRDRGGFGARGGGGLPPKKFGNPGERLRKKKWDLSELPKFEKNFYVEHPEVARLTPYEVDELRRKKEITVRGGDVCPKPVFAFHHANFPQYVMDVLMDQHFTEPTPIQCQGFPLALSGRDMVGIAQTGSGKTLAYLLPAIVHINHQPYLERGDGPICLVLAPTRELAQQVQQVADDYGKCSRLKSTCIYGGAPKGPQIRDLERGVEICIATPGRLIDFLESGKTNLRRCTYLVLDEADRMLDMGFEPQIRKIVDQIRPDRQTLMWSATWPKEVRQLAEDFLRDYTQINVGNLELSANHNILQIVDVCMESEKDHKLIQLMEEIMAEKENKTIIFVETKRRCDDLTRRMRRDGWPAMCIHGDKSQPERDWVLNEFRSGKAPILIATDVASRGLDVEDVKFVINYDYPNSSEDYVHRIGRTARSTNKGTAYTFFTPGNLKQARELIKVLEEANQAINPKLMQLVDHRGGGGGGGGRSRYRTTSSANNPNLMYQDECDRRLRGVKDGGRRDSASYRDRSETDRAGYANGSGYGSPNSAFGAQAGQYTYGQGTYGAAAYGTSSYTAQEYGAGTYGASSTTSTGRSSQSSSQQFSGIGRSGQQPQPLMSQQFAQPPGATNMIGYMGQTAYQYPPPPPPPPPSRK
Chain of ATP-dependent RNA helicase DDX3X (O00571 whole entry): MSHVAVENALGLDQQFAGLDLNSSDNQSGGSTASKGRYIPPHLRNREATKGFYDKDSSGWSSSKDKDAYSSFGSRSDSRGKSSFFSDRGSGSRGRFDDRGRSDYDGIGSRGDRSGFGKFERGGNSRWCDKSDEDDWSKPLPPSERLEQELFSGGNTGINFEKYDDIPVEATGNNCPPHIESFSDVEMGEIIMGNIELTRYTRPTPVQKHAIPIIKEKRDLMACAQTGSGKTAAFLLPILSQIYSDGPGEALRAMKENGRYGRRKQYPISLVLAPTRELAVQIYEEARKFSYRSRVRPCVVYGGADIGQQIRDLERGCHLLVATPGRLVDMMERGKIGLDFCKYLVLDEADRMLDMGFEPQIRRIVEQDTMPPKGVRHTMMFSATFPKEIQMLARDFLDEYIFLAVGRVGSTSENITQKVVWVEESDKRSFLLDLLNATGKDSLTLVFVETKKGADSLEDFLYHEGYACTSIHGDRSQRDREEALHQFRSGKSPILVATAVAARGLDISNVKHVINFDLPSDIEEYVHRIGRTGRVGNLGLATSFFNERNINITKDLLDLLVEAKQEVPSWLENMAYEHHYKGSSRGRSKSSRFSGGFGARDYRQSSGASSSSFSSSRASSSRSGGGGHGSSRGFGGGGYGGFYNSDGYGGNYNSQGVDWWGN
Chain of Heat shock 70 kDa protein 1A (P0DMV8 whole entry): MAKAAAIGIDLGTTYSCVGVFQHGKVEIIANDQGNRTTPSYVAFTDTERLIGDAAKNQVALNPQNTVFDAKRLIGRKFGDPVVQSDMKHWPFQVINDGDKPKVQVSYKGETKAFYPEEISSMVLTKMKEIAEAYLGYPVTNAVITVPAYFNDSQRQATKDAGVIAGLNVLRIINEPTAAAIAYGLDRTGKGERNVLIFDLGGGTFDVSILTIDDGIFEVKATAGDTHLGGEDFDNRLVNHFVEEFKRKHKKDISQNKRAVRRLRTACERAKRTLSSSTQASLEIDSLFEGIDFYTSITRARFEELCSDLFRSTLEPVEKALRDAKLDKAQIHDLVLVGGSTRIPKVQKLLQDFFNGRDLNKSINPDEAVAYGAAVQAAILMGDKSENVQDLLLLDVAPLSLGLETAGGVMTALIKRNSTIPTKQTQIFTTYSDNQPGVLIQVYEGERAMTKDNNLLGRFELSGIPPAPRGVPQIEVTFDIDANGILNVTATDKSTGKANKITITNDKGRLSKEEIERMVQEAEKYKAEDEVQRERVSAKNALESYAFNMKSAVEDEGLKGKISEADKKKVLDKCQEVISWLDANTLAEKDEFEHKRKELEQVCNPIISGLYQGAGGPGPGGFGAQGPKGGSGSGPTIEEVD
Chain of Transitional endoplasmic reticulum ATPase (P55072 whole entry): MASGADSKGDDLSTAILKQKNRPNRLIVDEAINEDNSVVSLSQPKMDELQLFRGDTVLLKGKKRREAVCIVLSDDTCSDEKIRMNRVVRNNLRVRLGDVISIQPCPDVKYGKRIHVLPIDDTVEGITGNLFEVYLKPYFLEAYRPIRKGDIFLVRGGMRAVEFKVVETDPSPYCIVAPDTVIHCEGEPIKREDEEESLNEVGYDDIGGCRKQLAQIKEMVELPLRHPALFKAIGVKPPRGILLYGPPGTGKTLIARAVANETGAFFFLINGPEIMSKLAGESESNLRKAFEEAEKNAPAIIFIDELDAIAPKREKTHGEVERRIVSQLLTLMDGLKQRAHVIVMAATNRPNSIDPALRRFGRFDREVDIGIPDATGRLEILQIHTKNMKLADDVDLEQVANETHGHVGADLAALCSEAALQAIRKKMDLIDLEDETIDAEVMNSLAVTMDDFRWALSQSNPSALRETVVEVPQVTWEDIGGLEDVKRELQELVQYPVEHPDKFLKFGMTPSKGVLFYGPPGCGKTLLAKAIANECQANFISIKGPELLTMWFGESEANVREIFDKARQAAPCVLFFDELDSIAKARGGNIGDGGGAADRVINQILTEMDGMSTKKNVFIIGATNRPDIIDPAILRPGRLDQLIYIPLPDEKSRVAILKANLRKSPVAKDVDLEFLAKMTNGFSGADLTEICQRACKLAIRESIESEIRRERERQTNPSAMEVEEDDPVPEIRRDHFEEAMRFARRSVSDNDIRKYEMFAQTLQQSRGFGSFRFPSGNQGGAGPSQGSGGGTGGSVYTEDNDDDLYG
Chain of ATP-dependent RNA helicase DDX39A (O00148 whole entry): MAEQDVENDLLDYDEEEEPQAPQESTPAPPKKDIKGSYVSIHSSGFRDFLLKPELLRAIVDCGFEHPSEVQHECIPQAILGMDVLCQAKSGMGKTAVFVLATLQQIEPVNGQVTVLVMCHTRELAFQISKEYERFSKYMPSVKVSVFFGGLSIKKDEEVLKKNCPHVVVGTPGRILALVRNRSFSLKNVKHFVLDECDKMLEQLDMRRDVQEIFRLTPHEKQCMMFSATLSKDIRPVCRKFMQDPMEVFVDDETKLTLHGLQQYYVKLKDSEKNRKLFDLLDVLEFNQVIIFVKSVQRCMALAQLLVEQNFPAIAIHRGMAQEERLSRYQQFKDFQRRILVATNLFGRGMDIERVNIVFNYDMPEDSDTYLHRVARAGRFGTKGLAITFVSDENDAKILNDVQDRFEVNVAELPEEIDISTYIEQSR

In the case of C=C1CC[C@@](C)(c2cc(Br)c(C)cc2O)[C@H]1C, the inhibition [1] is reported as “Active”, the IC50 [2] is reported as over 100 µM and the Kis [3] is reported as 3.86 µM. For the same molecule, the IC50 [4] was over 100 µM, the IC50 [5] was over 100 µM and the IC50 [6] was over 100 µM. The inhibition [7] was “Active” and the IC50 [8] was over 100 µM.

For C[C@H]1C[C@@]2(O[C@H]3C[C@H]4[C@@H]5CC[C@H]6C[C@H](O)CC[C@]6(C)[C@H]5[C@@H](O)C[C@]4(C)[C@H]3[C@@]2(C)O)OC1(C)C, the inhibition [1] was “Active”.

In the case of CC(C)=C[C@@H]1C[C@H](C)c2c(O)cc(C)c3c2C1=C(C)C(=O)C3=O [ELISABATIN A], the inhibition [9] is reported as 34%, the IC50 [2] is reported as over 100 µM and the Kis [3] is reported as 55 µM. For the same molecule, the IC50 [4] was over 100 µM, the IC50 [5] was over 100 µM and the IC50 [6] was over 100 µM. For the same molecule, the inhibition [7] was “Active” and the IC50 [8] was over 100 µM.
